According to article PMC4618637 (Pharmacology Research & Perspectives, 2015):
Where two headings read alike, the source gives them in different places.

Assays:
[1] = isotope-labeled 6S administered orally; ref Asami et al. [2010]; cited from earlier work
[2] = Recovery of TU-100 ingredients in small intestinal luminal contents; format: in vivo, rat; conditions: for Effect of β-glucuronidase treatment on luminal amounts: rat small intestinal contents
Procedure, shortened: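 Fasted male Sprague Dawley rats (n = 3 per time) were killed 0.083–4 h after oral TU-100 with maltose. The small intestine was ligated into quarters (sites 1–4, oral to anal), and contents were collected with cold water to 10 mL and stored at −80°C. Aliquots, with or without β-glucuronidase (final 0.1 U/μL, pH 6.0, 37°C), were mixed with HBSS/30% acetonitrile and internal standard, then analysed by LC-MS/MS. Amount per site was expressed as % of dosed ingredient; mean ± SD.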

[3] = format: in vivo; conditions: human ileal effluent 4 h after 5 g TU-100 oral
Procedure, shortened: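 Subjects were 10 ileostomy patients (2 male, 8 female), with stoma made at least 2 weeks prior and normal small intestine by enteroscopy. Those given kampo medicine within 4 weeks were excluded. A new bag was fitted, then 5 g TU-100 drug product (0.42 g drug substance) was taken, followed by an unrestricted breakfast. Effluent was collected at 4 h and frozen at −80°C. Liquid–liquid extraction used pH 5.0 ammonium acetate/PEG, methanol and internal standard, with or without β-glucuronidase (final 0.1 U/μL, 37°C), before LC-MS/MS. Results were expressed as % of ingested amount.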

[4] = Portal blood pharmacokinetics of TU-100 ingredients after single oral TU-100; format: in vivo, rat
Procedure, shortened: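 Purchased male Sprague Dawley rats with hepatic portal vein catheters were fasted 16 h. They received oral TU-100 drug substance at 0.3 g/kg plus 2.4 g/kg maltose (n = 5). Portal plasma was sampled at 0.083, 0.25, 0.5, 1, 2, 4, 8 and 24 h and stored at −80°C. Samples were protein-precipitated with internal standard, optionally treated with β-glucuronidase (final 0.1 U/μL, pH 6.0, 37°C), then run on LC-MS/MS. Cmax and tmax were observed; AUC0–last was taken to the last detected time; values mean ± SD.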

[5] = format: in vivo, rat; conditions: for Effect of β-glucuronidase treatment on blood concentrations: rat blood, data not shown
Procedure, shortened: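 Male Sprague Dawley rats (7 weeks, 274.2–317.7 g) were fasted 16 h and had jugular vein catheters placed 2 days earlier. Single oral TU-100 drug substance was given at 0.3 g/kg with 2.4 g/kg maltose (n = 5), or 0.9 g/kg with 7.2 g/kg maltose for 6G/6S. Plasma was taken at 0.083–24 h and analysed by LC-MS/MS after acetonitrile/methanol precipitation with internal standard. Cmax observed; AUC0–last; t1/2 = ln2/ke.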

[6] = all sites, all rats, all time points, data not shown
[7] = rat peripheral blood, oral TU-100 0.3 g/kg, untreated, mean ± SD, n = 5
[8] = site 3 and 4, at 30 min and 1 h (Fig. 2)
[9] = site 4, at 2 h and 4 h (Fig. 2)
[10] = male, Sprague Dawley, rat, plasma from peripheral blood, po, 0.3 g/kg
[11] = male, Sprague Dawley, rat, plasma from portal blood, po, 0.3 g/kg
[12] = male, Sprague Dawley, rat, plasma from peripheral blood, po, 0.9 g/kg

## CCCCC/C=C/C(=O)CCc1ccc(O)c(OC)c1 [6S, [6]-shogaol]
[1]
  Isotope labels recovered in the urine: about 90%
[2]; all sites, all rats, all time points (Fig. 3)
  Presence of 6S and its conjugates in luminal contents: virtually absent
[3]; β-glucuronidase treatment +
  % of ingested TU-100, Max: 0.8%
  % of ingested TU-100, Median: 0.4%
[3]; β-glucuronidase treatment −
  % of ingested TU-100, Median: B.L.Q
[4]; rat portal blood
  Portal blood levels of 6S and its conjugates relative to 6G/6G conjugates: approximately one tenth
[4]; rat portal blood after oral TU-100
  Concentrations of 6S and its conjugates in the portal blood: below 20 ng/mL

## C/C=C/C=C/C=C/CC/C=C/C(=O)NCC(C)(C)O [HBS, hydroxy-β-sanshool]
[2]; [6]
  Level in luminal contents as % of the ingested amount: < 1%
  Level in small intestinal luminal contents: below 10 μg/site
[3]; β-glucuronidase treatment −
  % of ingested TU-100, Median: B.L.Q
[5]
  Effect of β-glucuronidase treatment on blood concentrations: no effect

## C/C=C/C=C/C=C\CC/C=C/C(=O)NCC(C)(C)O [HAS, hydroxy-α-sanshool]
[2]; [6]
  Level in luminal contents as % of the ingested amount: < 1%
  Level in small intestinal luminal contents: below 10 μg/site
[3]; β-glucuronidase treatment −
  % of ingested TU-100, Max: 0.4%
  % of ingested TU-100, Median: B.L.Q
[5]
  Effect of β-glucuronidase treatment on blood concentrations: no effect
[5]; [7]
  AUCall: 951 ± 264 ng·h/mL
  AUClast: 951 ± 264 ng·h/mL
  Cmax: 778 ± 276 ng/mL
  Tmax: 0.283 ± 0.209 h
  t1/2: 3.01 ± 2.90 h
[5]; rat portal and peripheral blood
  Time for blood concentration to reach almost 0: ≤ 5 h

## CC(C)=CCC[C@](C)(O[C@@H]1O[C@H](CO[C@@H]2O[C@H](CO)[C@@H](O)[C@H](O)[C@H]2O)[C@@H](O)[C@H](O)[C@H]1O)[C@H]1CC[C@]2(C)[C@@H]1[C@H](O)C[C@@H]1[C@@]3(C)CC[C@H](O[C@@H]4O[C@H](CO)[C@@H](O)[C@H](O)[C@H]4O[C@@H]4O[C@H](CO)[C@@H](O)[C@H](O)[C@H]4O)C(C)(C)[C@@H]3CC[C@]12C [Rb1, ginsenoside Rb1]
[2]
  Effect of β-glucuronidase treatment on luminal amounts: did not have a significant effect
[2]; [8]
  Level in luminal contents as % of the ingested amount: around 10%
[2]; [9]
  Level in luminal contents as % of the ingested amount: ~50%
[3]; β-glucuronidase treatment −
  % of ingested TU-100, Max: 77.5%
  % of ingested TU-100, Median: 59.1%
[5]; male, Sprague Dawley, rat, plasma (peripheral and portal blood), oral, 0.3 g/kg
  Tmax: ~4 h
[5]; [10]
  AUC: 34.3 ± 12 ng·h/mL
  AUC(0-t): 34.3 ± 12 ng·h/mL
  Cmax: 2.12 ± 0.759 ng/mL
  Tmax: 4.8 ± 1.79 h
[5]
  Effect of β-glucuronidase treatment on blood concentrations: no effect
[4]; [11]
  AUC: 28.7 ± 6.29 ng·h/mL
  AUC(0-t): 28.7 ± 6.29 ng·h/mL
  Cmax: 2.1 ± 1.13 ng/mL
  Tmax: 6 ± 2.31 h

## C/C=C/C=C/C=C\CC/C=C/C=C/C(=O)NCC(C)C [GS, γ-sanshool]
[3]; β-glucuronidase treatment −
  % of ingested TU-100, Max: 68.1%
  % of ingested TU-100, Median: 4.1%

## CC(C)=CCC[C@](C)(O[C@@H]1O[C@H](CO)[C@@H](O)[C@H](O)[C@H]1O)[C@H]1CC[C@]2(C)[C@@H]1[C@H](O)C[C@@H]1[C@@]3(C)CC[C@H](O)C(C)(C)[C@@H]3[C@@H](O[C@@H]3O[C@H](CO)[C@@H](O)[C@H](O)[C@H]3O)C[C@]12C [Rg1, ginsenoside Rg1]
[2]
  Effect of β-glucuronidase treatment on luminal amounts: did not have a significant effect
[2]; [8]
  Level in luminal contents as % of the ingested amount: around 10%
[2]; [9]
  Level in luminal contents as % of the ingested amount: ~30%
[3]; β-glucuronidase treatment −
  % of ingested TU-100, Max: 114.0%
  % of ingested TU-100, Median: 91.5%
[5]; rat blood after oral TU-100
  Blood concentrations: too low to obtain reliable data

## CCCCCCCCC/C=C/C(=O)CCc1ccc(O)c(OC)c1 [10S, [10]-shogaol]
[3]; β-glucuronidase treatment +
  % of ingested TU-100, Max: 3.5%
  % of ingested TU-100, Median: 0.8%
[3]; β-glucuronidase treatment −
  % of ingested TU-100, Median: B.L.Q

## CCCCC[C@H](O)CC(=O)CCc1ccc(O)c(OC)c1 [6G, [6]-gingerol]
[2]; all sites, at 30 min (Fig. 3)
  6G in luminal contents as % of the ingested amount: below 2%
[2]; sites 3 and/or 4, after 1 h (Fig. 3)
  Unconjugated 6G in luminal contents as % of the ingested amount: 2–3%
[3]; β-glucuronidase treatment −
  % of ingested TU-100, Median: B.L.Q
[5]; [12]
  AUC: 0.974 ± 0.839 ng·h/mL
  AUC(0-t): 0.974 ± 0.839 ng·h/mL
  Cmax: 0.676 ± 0.479 ng/mL
  Tmax: 0.466 ± 0.857 h
[4]; [11]
  AUC: 59.7 ± 40.4 ng·h/mL
  AUC(0-t): 59.7 ± 40.4 ng·h/mL
  Cmax: 38.3 ± 31.8 ng/mL
  Tmax: 1.31 ± 1.8 h
  half-life: 1.79 h
[4]; rat portal blood
  Peak concentration of 6G and its conjugates relative to that of HAS: about one-fifth

## CCCCCCCCC[C@H](O)CC(=O)CCc1ccc(O)c(OC)c1 [10G, [10]-gingerol]
[3]; β-glucuronidase treatment +
  % of ingested TU-100, Max: 9.1%
  % of ingested TU-100, Median: 4.3%
[3]; β-glucuronidase treatment −
  % of ingested TU-100, Median: B.L.Q
